Assay results from different studies.
Target: Carbonic anhydrase 2 (CA2, Homo sapiens, UniProt P00918)
Observed: enzyme activity
Mode: inhibitor

NC(=S)N/N=C1/c2ccccc2[C@@H]2[C@H]1[C@@H](c1ccccc1)[C@H](C(=O)c1ccccc1)[C@H]2c1ccccc1 (racemic)  IC50 (absorbance): 1.33 µM
O=C(Nc1ccc2c(c1)C=CCP(=O)(O)O2)c1ccc(Br)cc1  Ki (stopped-flow): > 10 µM
Cc1c(Cl)c(=O)oc2cc(OCCCC[Se]C#N)ccc12  Ki (stopped-flow): > 100 µM
CC(C)c1cc2c(c(O)c1O)[C@@]13CCCC(C)(C)[C@@H]1C[C@@H]2OC3=O  IC50: 0.00547 µM
Cc1ccc([C@H]2[C@H](C(=O)c3cccs3)[C@@H](c3cccs3)[C@@H]3c4ccccc4/C(=N/NC(N)=S)[C@@H]32)cc1 (racemic)  IC50 (absorbance): 0.562 µM
O=C(Nc1ccc2c(c1)C=CCP(=O)(O)O2)c1cccs1  Ki (stopped-flow): > 10 µM
CC(C)c1cc2c(c(O)c1O)[C@@]13CCCC(C)(C)[C@@H]1[C@@H](O)[C@@H]2OC3=O  IC50: 0.00578 µM
NC(=S)N/N=C1/c2ccccc2[C@@H]2[C@H]1[C@@H](c1ccc(Cl)cc1)[C@H](C(=O)c1ccc(Cl)cc1)[C@H]2c1ccc(Cl)cc1 (racemic)  IC50 (absorbance): 0.298 µM
CC(C)c1cc2c(c(O)c1O)[C@@]13CCCC(C)(C)[C@@H]1[C@H](OC3=O)[C@H]2O  Ki: 0.00499 µM
O=C(Nc1ccc2c(c1)C=CCP(=O)(O)O2)c1ccc2ccccc2c1  Ki (stopped-flow): > 10 µM
N#C[Se]Cc1cc(=O)oc2cc(O)ccc12  Ki (stopped-flow): > 100 µM
COc1ccc(C(=O)[C@@H]2[C@@H](c3ccc(OC)cc3)[C@@H]3c4ccccc4/C(=N/NC(N)=S)[C@@H]3[C@H]2c2ccc(OC)cc2)cc1 (racemic)  IC50 (absorbance): 0.992 µM
Cc1ccc(NC(=O)Nc2ccc3c(c2)C=CCP(=O)(O)O3)cc1  Ki (stopped-flow): > 10 µM
NC(=S)N/N=C1/c2ccccc2[C@@H]2[C@H]1[C@@H](c1ccc(C(F)(F)F)cc1)[C@H](C(=O)c1ccc(C(F)(F)F)cc1)[C@H]2c1ccc(C(F)(F)F)cc1 (racemic)  IC50 (absorbance): 0.551 µM
CC(C)c1cc2c(c(O)c1O)[C@@]1(C(=O)O)CCCC(C)(C)[C@@H]1CC2  Ki: 0.0042 µM
